In brackets after ≈: the same amount, converted by molar mass.
Tests used:
[1] = Apparent half life in Sprague-Dawley rat at 3.6 mg/kg, iv; type: ADME, organism-based; parameters: dose 3.6 mg/kg, route intravenous; details: in vivo
How it was run: (§1)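 Adult male Sprague-Dawley rats fasted overnight; dose 3.6 mg/kg prepared fresh, dissolved in water/0.01 M HCl/propylene glycol/ethanol/Tween 80 (1:2:1:0.1:0.1), given orally (1 mL) or intravenously (350 µL). Food returned 5 h post-dose. Heparinized blood taken at set time points, plasma held at -80°C, analysed by LC/MS/MS; parameters by non-compartmental analysis.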

[2] = Volume of distribution at steady state in Sprague-Dawley rat at 3.6 mg/kg, iv; type: ADME, organism-based; parameters: dose 3.6 mg/kg, route intravenous; details: in vivo, read-out: Vdss; how it was run: as §1
Rattus norvegicus [3] = assay: AUC (0 to infinity) in Sprague-Dawley rat at 3.6 mg/kg, iv; type: ADME, organism-based, Plasma; parameters: time infinity, dose 3.6 mg/kg, route intravenous; details: in vivo; how it was run: as §1
Rattus norvegicus [4] = assay: AUC (0 to infinity) in Sprague-Dawley rat at 3.6 mg/kg, po; type: ADME, organism-based, Plasma; parameters: time infinity, dose 3.6 mg/kg, route oral; details: in vivo; how it was run: as §1
[5] = (§2) Cmax in Sprague-Dawley rat at 3.6 mg/kg, po; type: ADME, organism-based; parameters: dose 3.6 mg/kg, route oral; details: Sprague-Dawley, in vivo; how it was run: as §1
[6] = (§3) Tmax in Sprague-Dawley rat at 3.6 mg/kg, po; type: ADME, organism-based; parameters: dose 3.6 mg/kg, route oral; details: Sprague-Dawley, in vivo; how it was run: as §1
Rattus norvegicus [7] = assay: (§4) Oral bioavailability in Sprague-Dawley rat at 3.6 mg/kg; type: ADME, organism-based; details: in vivo; how it was run: as §1
[8] = (§5) Apparent half life in Sprague-Dawley rat at 3.6 mg/kg, po; type: ADME, organism-based; parameters: dose 3.6 mg/kg, route oral; details: Sprague-Dawley, in vivo, read-out: t1/2(app) (converted); how it was run: as §1
[9] = Aqueous solubility of the compound at pH 2; type: physicochemical; details: buffer
[10] = Aqueous solubility of the compound at pH 6.5; type: physicochemical; details: buffer
Plasmodium falciparum [11] = assay: Antiplasmodial activity against Plasmodium falciparum NF54 by [3H]hypoxanthine incorporation assay; type: functional, organism-based
How it was run: (§6)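 Modified [3H]-hypoxanthine incorporation assay on P. falciparum asexual cultures, chloroquine and artesunate as references in every run. IC50 values are means of ≥2 independent experiments; individual values mostly within 2-fold (maximum 3-fold).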

CHO = assay: Cytotoxicity against CHO cells; type: cell-based, Cricetulus griseus; details: chinese hamster
[12] = Selectivity index, ratio of IC50 for CHO cells to IC50 for Plasmodium falciparum; type: toxicity, cell-based; details: hamster, read-out: Ratio IC50
Plasmodium berghei [13] = assay: Antimalarial activity against Plasmodium berghei ANKA infected in mouse assessed as reduction in parasitemia at 50 mg/kg/day, po qd administered for 4 days relative to control; type: functional; parameters: Activity: scale not given: the % may be the effect or the level left
How it was run: (§7)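 Mice (n = 3) infected with GFP-transfected P. berghei ANKA; compound in HPMC suspension vehicle given orally once daily at 4, 24, 48 and 72 h after infection. Blood collected day 4 (96 h post-infection); parasitemia by flow cytometry (detection limit 0.1%). Activity = difference in mean % parasitemia between control and treated groups, as % of control.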

Plasmodium berghei [14] = assay: Antimalarial activity against Plasmodium berghei ANKA infected in mouse assessed as reduction in parasitemia at 10 mg/kg/day, po qd administered for 4 days relative to control; type: functional; parameters: Activity: scale not given: the % may be the effect or the level left; how it was run: as §7
Plasmodium berghei [15] = assay: Antimalarial activity against Plasmodium berghei ANKA infected in mouse assessed as reduction in parasitemia at 3 mg/kg/day, po qd administered for 4 days relative to control; type: functional; parameters: Activity: scale not given: the % may be the effect or the level left; how it was run: as §7
[16] = Plasma concentration in mouse infected with Plasmodium berghei ANKA at 50 mg/kg/day, po after 1 hr by HPLC analysis; type: ADME, organism-based; parameters: route oral
How it was run: (§8)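 P. berghei-infected mice dosed orally at 50 mg/kg daily for 4 days; blood sampled 1, 4 and 24 h after the first dose and analysed by HPLC for drug levels.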

[17] = Plasma concentration in mouse infected with Plasmodium berghei ANKA at 50 mg/kg/day, po after 4 hrs by HPLC analysis; type: ADME, organism-based; parameters: route oral; how it was run: as §8
[18] = system: CHO cells (Cricetulus griseus); assay: Cytotoxicity against Chinese hamster CHO cells
[19] = system: CHO cells (Cricetulus griseus); assay: Selectivity index, ratio of IC50 for Chinese hamster CHO cells to IC50 for Plasmodium falciparum
Rattus norvegicus [20] = assay: as §2; type: ADME, organism-based; parameters: dose 3.6 mg/kg, route oral; details: in vivo; how it was run: as §1
Rattus norvegicus [21] = assay: as §3; type: ADME, organism-based; parameters: dose 3.6 mg/kg, route oral; details: in vivo; how it was run: as §1
[22] = as §4; type: ADME, organism-based; details: Sprague-Dawley, in vivo; how it was run: as §1
Rattus norvegicus [23] = assay: as §5; type: ADME, organism-based; parameters: dose 3.6 mg/kg, route oral; details: in vivo; how it was run: as §1
Plasmodium falciparum [24] = assay: Antiplasmodial activity against Plasmodium falciparum K1 by [3H]hypoxanthine incorporation assay; type: functional, organism-based; how it was run: as §6

Compound: C[S+]([O-])c1ccc(-c2cnc3ccc(-c4cccc(S(=O)(=O)C5CC5)c4)nn23)cc1 (centres undefined)
- half-life [1]: 0.55 h
- Vd [2]: 0.73 L/kg
- AUC (Rattus norvegicus [3]): 3.3 µM·h
- AUC (Rattus norvegicus [4]): 0.36 µM·h
- Cmax [5]: 40 nM
- Tmax [6]: 8 h
- bioavailability (Rattus norvegicus [7]): 11%
- half-life [8]: 4.8 h
- solubility [9]: 61 µM (≈ 26.7 µg/mL)
- solubility [10]: < 5 µM
- IC50 (Plasmodium falciparum [11]): 1.1 nM
- Activity (CHO): Non-toxic
- selectivity ratio [12]: > 1000
- Activity (Plasmodium berghei [13]): 99.8%
- MSD (Plasmodium berghei [13]): >30 days
- Activity (Plasmodium berghei [14]): 99.6%
- MSD (Plasmodium berghei [14]): 8 days
- Activity (Plasmodium berghei [15]): 98%
- MSD (Plasmodium berghei [15]): 7 days
- concentration at 1 h [16]: 80 nM
- concentration at 4 h [17]: 20 nM
- Activity [18]: Non-toxic
- selectivity ratio [19]: > 1000

Compound: CS(=O)(=O)c1ccc(-c2cnc3ccc(-c4cccc(S(=O)(=O)C5CC5)c4)nn23)cc1
- Vd [2]: 2.3 L/kg
- AUC (Rattus norvegicus [3]): 121 µM·h
- AUC (Rattus norvegicus [4]): 27 µM·h
- Cmax (Rattus norvegicus [20]): 1500 nM
- Tmax (Rattus norvegicus [21]): 12 h
- bioavailability [22]: 24%
- t1/2(app) (Rattus norvegicus [23]): 4.8 h
- solubility [9]: 19 µM (≈ 8.62 µg/mL)
- solubility [10]: < 5 µM
- IC50 (Plasmodium falciparum [24]): 0.53 nM
- IC50 (Plasmodium falciparum [11]): 0.88 nM
